ChEMBL document CHEMBL5331087, “Targeted AURKA degradation: Towards new therapeutic agents for neuroblastoma” (Eur J Med Chem, 2023)
Values belong to the compound of their own block, whether it stands above or below them. Activity calls are given as the source filed them. No cut-off for these calls is given here.

Assays:
[1] = target: T1, Protein cereblon/Aurora kinase A (Homo sapiens) (UniProt O14965+Q96SW2); experiment: PROTAC activity at AURKA/CRBN in human NGP cells assessed as AURKA degradation at 10 to 1000 nM measured for 24 hrs by Western blot analysis relative to control; assay type: cell-based; conditions: dose 10-1000 nM
T1 sequence (Q96SW2 whole entry, looked up, one chain of several): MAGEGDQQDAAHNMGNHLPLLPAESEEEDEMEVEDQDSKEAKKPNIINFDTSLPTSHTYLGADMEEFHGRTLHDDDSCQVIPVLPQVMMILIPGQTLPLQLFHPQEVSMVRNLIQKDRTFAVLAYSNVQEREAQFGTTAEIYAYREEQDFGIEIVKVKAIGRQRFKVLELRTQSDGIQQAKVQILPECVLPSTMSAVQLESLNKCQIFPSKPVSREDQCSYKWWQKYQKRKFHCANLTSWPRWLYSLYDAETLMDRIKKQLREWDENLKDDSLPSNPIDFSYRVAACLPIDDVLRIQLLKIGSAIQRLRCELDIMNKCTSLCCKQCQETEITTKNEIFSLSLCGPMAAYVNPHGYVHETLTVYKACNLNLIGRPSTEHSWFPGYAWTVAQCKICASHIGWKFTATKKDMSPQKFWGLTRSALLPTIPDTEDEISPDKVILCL
Method in brief: (§1)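 NGP cells were seeded at about 2×10^6 per flask, adhered for 48 h, and were then treated for 24 h with DMSO matched. Lysis was in RIPA with protease/phosphatase inhibitors. AURKA was quantified by capillary Simple Western with peak areas normalised to vinculin. Fold change is relative to DMSO (mean ± SD, n = 3).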

[2] = Antiproliferative activity against human NGP cells assessed as reduction in cell viability incubated for 48 hrs; assay type: functional, cell-based
Method in brief: (§2)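 Cells were grown in RPMI 1640 with 10% FCS and 2 mM L-glutamine. Seeding was 4500 cells/well for NGP, IMR-32 and N206, and 2100 cells/well for SK-N-AS, with adherence overnight. Compound was dispensed over a concentration range in triplicate. Confluence was imaged live for 48 h and normalised to the DMSO control. Absolute IC50 came from a four-parameter variable-slope fit (n = 4).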

[3] = target: T1, Protein cereblon/Aurora kinase A (Homo sapiens); experiment: PROTAC activity at AURKA/CRBN in human NGP cells assessed as AURKA degradation measured for 24 hrs by Western blot analysis; assay type: cell-based; conditions: dose 10-1000 nM
[4] = target: T1, Protein cereblon/Aurora kinase A (Homo sapiens); experiment: PROTAC activity at AURKA/CRBN in human NGP cells assessed as AURKA degradation at 10 nM measured for 24 hrs by Western blot analysis relative to control; assay type: cell-based; method in brief: as §1
[5] = target: T2, Aurora kinase A (Homo sapiens) (UniProt O14965); experiment: Induction of AURKA degradation (unknown origin) measured for 6 hrs relative to control
T2 sequence (whole entry): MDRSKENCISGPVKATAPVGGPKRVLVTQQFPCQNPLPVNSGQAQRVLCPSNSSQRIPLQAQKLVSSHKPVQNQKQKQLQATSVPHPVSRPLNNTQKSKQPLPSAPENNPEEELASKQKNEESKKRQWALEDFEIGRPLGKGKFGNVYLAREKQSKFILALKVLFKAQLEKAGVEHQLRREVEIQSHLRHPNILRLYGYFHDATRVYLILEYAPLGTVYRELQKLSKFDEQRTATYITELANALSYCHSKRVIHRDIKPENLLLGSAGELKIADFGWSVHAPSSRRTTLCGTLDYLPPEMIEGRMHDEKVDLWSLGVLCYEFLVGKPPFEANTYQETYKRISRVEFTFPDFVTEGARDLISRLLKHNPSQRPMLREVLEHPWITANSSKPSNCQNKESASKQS

Aurora kinase A = target: T3, Aurora kinase A (Homo sapiens, UniProt O14965); experiment: Induction of AURKA degradation (unknown origin) measured for 6 hrs
T3 sequence (O14965 whole entry): T2 sequence (whole entry)

[6] = Growth inhibition of patient derived NB139 Neuroblastoma organoid assessed as reduction in viability […] by CellTiter Glo 3D assay; assay type: functional, tissue-based; conditions: Homo sapiens
Method in brief: (§3)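 Patient-derived organoids were dissociated to single cells with Accutase and seeded in NB organoid medium at 5000 (000GKX), 20000 (NB059), 5000 (NB067) or 3000 (NB139) cells/well. Compound was added after 24 h over a concentration range in triplicate, with DMSO matched. Incubation was 120 h at 37 °C and 5% CO2. Viability was read by CellTiter-Glo 3D, and absolute IC50 derived (n = 1).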

SK-N-AS [7] = experiment: Antiproliferative activity against human SK-N-AS cells assessed as reduction in cell viability incubated for 48 hrs relative to control; assay type: functional
Method in brief: (§4)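 Cells grown in RPMI 1640 with 10% fetal calf serum, 2 mM L-glutamine and penicillin/streptomycin at 37 °C, 5% CO2. Seeded at 4500 (IMR-32) or 2100 (SK-N-AS) cells/well in 384-well plates and left to adhere overnight. Concentration range dispensed in triplicate. Confluence tracked by IncuCyte live-cell imaging, and 48h values normalized to DMSO. Absolute IC50 taken from a four-parameter variable-slope fit (n = 4).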

Homo sapiens [8] = species: Homo sapiens; experiment: Growth inhibition of patient derived NB139 Neuroblastoma organoid assessed as reduction in viability incubated for […] by CellTiter Glo 3D assay relative to control; assay type: functional
[9] = Growth inhibition of patient derived NB059 Neuroblastoma organoid assessed as reduction in viability incubated for 48 hrs by CellTiter Glo 3D assay; assay type: functional, tissue-based, Homo sapiens; conditions: in the assay text read “120 hrs” for “48 hrs”; method in brief: as §3
SK-N-AS [10] = experiment: Antiproliferative activity against human SK-N-AS cells assessed as reduction in cell viability incubated for 48 hrs; assay type: functional, cell-based; conditions: sk-n-as; method in brief: as §2
NGP = experiment: Antiproliferative activity against human NGP cells assessed as reduction in cell viability incubated for 48 hrs relative to control; assay type: functional
N206 = experiment: Antiproliferative activity against human N206 cells assessed as reduction in cell viability incubated for 48 hrs relative to control; assay type: functional
IMR-32 [11] = experiment: Antiproliferative activity against human IMR-32 cells assessed as reduction in cell viability incubated for 48 hrs; assay type: functional, cell-based; conditions: IMR-32, 48 h; method in brief: as §2
[12] = target: T1, Protein cereblon/Aurora kinase A (Homo sapiens); experiment: PROTAC activity at AURKA/CRBN in human NGP cells assessed as AURKA degradation at 10 to 1000 nM measured for 24 hrs by immunoblotting analysis; assay type: cell-based; conditions: dose 10-1000 nM; method in brief: as §1
[13] = Growth inhibition of patient derived NB067 Neuroblastoma organoid assessed as reduction in viability […] by CellTiter Glo 3D assay; assay type: functional, tissue-based; conditions: Homo sapiens; method in brief: as §3
[14] = Growth inhibition of patient derived 000GKX Neuroblastoma organoid assessed as reduction in viability […] by CellTiter Glo 3D assay; assay type: functional, tissue-based, Homo sapiens; conditions: Homo sapiens, Neuroblastoma organoid; read-out: IC50; method in brief: as §3
[15] = target: T4, N-myc proto-oncogene protein (Homo sapiens) (UniProt P04198); experiment: Induction of MYCN degradation in human NGP cells at 500 nM measured upto 72 hrs by Western blot analysis; assay type: cell-based
T4 sequence (whole entry): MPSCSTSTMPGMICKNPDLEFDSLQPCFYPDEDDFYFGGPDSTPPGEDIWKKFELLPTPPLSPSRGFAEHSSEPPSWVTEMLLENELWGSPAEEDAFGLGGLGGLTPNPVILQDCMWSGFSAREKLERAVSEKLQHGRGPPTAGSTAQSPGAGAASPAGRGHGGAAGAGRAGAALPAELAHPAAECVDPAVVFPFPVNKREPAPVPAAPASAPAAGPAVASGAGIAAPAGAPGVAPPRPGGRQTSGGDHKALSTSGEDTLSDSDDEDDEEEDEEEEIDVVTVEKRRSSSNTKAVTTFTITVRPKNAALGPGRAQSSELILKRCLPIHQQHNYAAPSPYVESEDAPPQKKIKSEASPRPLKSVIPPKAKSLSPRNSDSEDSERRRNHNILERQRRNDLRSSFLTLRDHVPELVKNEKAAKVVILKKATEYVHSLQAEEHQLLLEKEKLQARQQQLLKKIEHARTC
Method in brief: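 NGP cells were treated with 500 nM compound and harvested at 0, 1, 3, 6, 24, 48 and 72 h. RIPA lysates (35 µg) were run on 10% SDS-PAGE and blotted to nitrocellulose. AURKA and MYCN were probed with vinculin as loading control and quantified by densitometry. Values are percent remaining relative to the DMSO control at each timepoint (n = 3).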

IMR-32 [16] = experiment: Antiproliferative activity against human IMR-32 cells assessed as reduction in cell viability incubated for 48 hrs relative to control; assay type: functional; method in brief: as §4
Homo sapiens [17] = species: Homo sapiens; experiment: Growth inhibition of patient derived NB059 Neuroblastoma organoid assessed as reduction in viability incubated for […] by CellTiter Glo 3D assay relative to control; assay type: functional
Homo sapiens [18] = species: Homo sapiens; experiment: Growth inhibition of patient derived 000GKX Neuroblastoma organoid assessed as reduction in viability incubated for […] by CellTiter Glo 3D assay relative to control; assay type: functional
[19] = Antiproliferative activity against human N206 cells assessed as reduction in cell viability incubated for 48 hrs; assay type: functional, cell-based; method in brief: as §2
Homo sapiens [20] = species: Homo sapiens; experiment: Growth inhibition of patient derived NB067 Neuroblastoma organoid assessed as reduction in viability incubated for […] by CellTiter Glo 3D assay relative to control; assay type: functional
[21] = target: T1, Protein cereblon/Aurora kinase A (Homo sapiens); experiment: PROTAC activity at AURKA/CRBN in human NGP cells assessed as downregulation of AURKA level at 10 to 1000 nM measured for 24 hrs by Western blot analysis; assay type: cell-based; conditions: dose 10-1000 nM; method in brief: as §1
[22] = target: T1, Protein cereblon/Aurora kinase A (Homo sapiens); experiment: PROTAC activity at AURKA/CRBN in human NGP cells assessed as reduction in AURKA level at 10 nM measured for 24 hrs by Western blot analysis relative to control; assay type: cell-based; set-up: scale not given: the % may be the effect or the level left; method in brief: as §1
[23] = target: T1, Protein cereblon/Aurora kinase A (Homo sapiens); experiment: PROTAC activity at AURKA/CRBN in human NGP cells assessed as AURKA degradation at 1000 nM measured for 24 hrs by Western blot analysis relative to control; assay type: cell-based; method in brief: as §1
[24] = target: T1, Protein cereblon/Aurora kinase A (Homo sapiens); experiment: PROTAC activity at AURKA/CRBN in human NGP cells assessed as reduction in AURKA level at 100 nM measured for 24 hrs by Western blot analysis relative to control; assay type: cell-based; set-up: scale not given: the % may be the effect or the level left; method in brief: as §1
[25] = target: T1, Protein cereblon/Aurora kinase A (Homo sapiens); experiment: PROTAC activity at AURKA/CRBN in human NGP cells assessed as AURKA degradation at 0.1 to 1000 nM measured for 24 hrs by Western blot analysis relative to control; assay type: cell-based; conditions: dose 0.1-1000 nM; method in brief: as §1

Activity [1]: inactive
Activity [3]: inactive
SMILES: O=C1CCC(N2C(=O)c3cccc(OCCOCCNC(=O)[C@]4(Cc5cccc(Nc6nccs6)n5)CC[C@@H](Oc5cccc(Cl)c5F)CC4)c3C2=O)C(=O)N1 (stereo partly drawn)
IC50 [2]: 1310 nM

Emax [1]: 85%
Emax [4]: 85%
SMILES: O=C1CCC(N2C(=O)c3ccc(OCCOCCOCCOCCNC(=O)[C@]4(Cc5cccc(Nc6nccs6)n5)CC[C@@H](Oc5cccc(Cl)c5F)CC4)cc3C2=O)C(=O)N1 (stereo partly drawn)
IC50 [2]: 40.1 nM

Emax [5]: 82%
DC50 (Aurora kinase A): 3 nM
SMILES: O=C(COc1cccc2c1C(=O)N(C1CCC(=O)NC1=O)C2=O)NCCOCCOCCOCCNC(=O)[C@]1(Cc2cccc(Nc3nccs3)n2)CC[C@@H](Oc2cccc(Cl)c2F)CC1 (stereo partly drawn)
IC50 [2]: 102 nM

SMILES: O=C(O)[C@]1(Cc2cccc(Nc3nccs3)n2)CC[C@@H](Oc2cccc(Cl)c2F)CC1 [MK-5108]
IC50 [6]: 900 nM
Emax (SK-N-AS [7]): 58.5%
Emax (Homo sapiens [8]): 44.1%
IC50 [9]: Not Active
IC50 (SK-N-AS [10]): Not Active
Emax (NGP): 32.9%
Emax (N206): 53.2%
IC50 (IMR-32 [11]): 199 nM
IC50 [2]: 362 nM
Activity [12]: inactive
IC50 [13]: 75.3 nM
IC50 [14]: 483 nM
Activity [15]: Active
Emax (IMR-32 [16]): 20.4%
Emax (Homo sapiens [17]): 75.9%
Emax (Homo sapiens [18]): 59.5%
IC50 [19]: Not Active
Emax (Homo sapiens [20]): 14.2%

Activity [21]: inactive
SMILES: CN1C(=O)CCC(N2C(=O)c3cccc(OCCOCCOCCOCCNC(=O)[C@]4(Cc5cccc(Nc6nccs6)n5)CC[C@@H](Oc5cccc(Cl)c5F)CC4)c3C2=O)C1=O (stereo partly drawn)
IC50 [2]: 1100 nM

Activity [22]: 45%
Activity [23]: Active
Activity [24]: 17%
SMILES: O=C1CCC(N2C(=O)c3ccc(OCCOCCNC(=O)[C@]4(Cc5cccc(Nc6nccs6)n5)CC[C@@H](Oc5cccc(Cl)c5F)CC4)cc3C2=O)C(=O)N1 (stereo partly drawn)
IC50 [2]: 63.3 nM

Activity [3]: Active
SMILES: O=C(COc1cccc2c1C(=O)N(C1CCC(=O)NC1=O)C2=O)NCCOCCOCCNC(=O)[C@]1(Cc2cccc(Nc3nccs3)n2)CC[C@@H](Oc2cccc(Cl)c2F)CC1 (stereo partly drawn)
IC50 [2]: 83.3 nM

Emax [1]: 85%
SMILES: O=C1CCC(N2C(=O)c3ccc(OCCOCCOCCNC(=O)[C@]4(Cc5cccc(Nc6nccs6)n5)CC[C@@H](Oc5cccc(Cl)c5F)CC4)cc3C2=O)C(=O)N1 (stereo partly drawn)
IC50 [2]: 69.9 nM

Emax [25]: 73%
SMILES: COc1cc(Nc2ncc3c(n2)-c2ccc(Cl)cc2C(c2c(F)cccc2OC)=NC3)ccc1C(=O)NCCOCCOCCNC(=O)COc1cccc2c1C(=O)N(C1CCC(=O)NC1=O)C2=O (stereo not drawn)
IC50 [2]: 877 nM

Emax [1]: 85%
Activity [3]: Active
SMILES: O=C1CCC(N2C(=O)c3cccc(OCCOCCOCCOCCOCCNC(=O)[C@]4(Cc5cccc(Nc6nccs6)n5)CC[C@@H](Oc5cccc(Cl)c5F)CC4)c3C2=O)C(=O)N1 (stereo partly drawn)
IC50 [2]: 50.9 nM

Emax [1]: 85%
Emax [4]: 85%
SMILES: O=C1CCC(N2C(=O)c3ccc(OCCOCCOCCOCCOCCNC(=O)[C@]4(Cc5cccc(Nc6nccs6)n5)CC[C@@H](Oc5cccc(Cl)c5F)CC4)cc3C2=O)C(=O)N1 (stereo partly drawn)
IC50 [2]: 34 nM

Emax [1]: 85%
Activity [3]: Active
SMILES: O=C1CCC(N2C(=O)c3cccc(OCCOCCOCCNC(=O)[C@]4(Cc5cccc(Nc6nccs6)n5)CC[C@@H](Oc5cccc(Cl)c5F)CC4)c3C2=O)C(=O)N1 (stereo partly drawn)
IC50 [2]: 80.8 nM
